What was measured:
Conditions in all cases: stereoisomer not certain
[1] = target: T1, OR51I2 (Homo sapiens) (UniProt Q9H344)
T1 sequence (whole entry): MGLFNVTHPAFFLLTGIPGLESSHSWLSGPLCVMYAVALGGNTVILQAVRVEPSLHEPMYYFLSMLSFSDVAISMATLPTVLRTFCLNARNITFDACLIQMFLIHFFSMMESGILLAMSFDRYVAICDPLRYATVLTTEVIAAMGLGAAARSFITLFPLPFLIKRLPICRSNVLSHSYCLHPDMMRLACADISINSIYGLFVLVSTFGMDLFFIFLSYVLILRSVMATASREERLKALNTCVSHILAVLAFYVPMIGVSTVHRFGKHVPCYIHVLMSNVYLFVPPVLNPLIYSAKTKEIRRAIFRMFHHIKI
In short: (§1)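 Each receptor–molecule pair is labelled responsive or non-responsive (inactive) according to whether the original authors judged the measured signal statistically different from baseline. The data were taken from the main text and supplementary material of published papers and checked for typos and inconsistencies. Assay methods differed by source, with transient luciferase assays in mammalian cell lines being common.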

[2] = target: T2, OR51J1 (Homo sapiens) (UniProt Q9H342)
T2 sequence (whole entry): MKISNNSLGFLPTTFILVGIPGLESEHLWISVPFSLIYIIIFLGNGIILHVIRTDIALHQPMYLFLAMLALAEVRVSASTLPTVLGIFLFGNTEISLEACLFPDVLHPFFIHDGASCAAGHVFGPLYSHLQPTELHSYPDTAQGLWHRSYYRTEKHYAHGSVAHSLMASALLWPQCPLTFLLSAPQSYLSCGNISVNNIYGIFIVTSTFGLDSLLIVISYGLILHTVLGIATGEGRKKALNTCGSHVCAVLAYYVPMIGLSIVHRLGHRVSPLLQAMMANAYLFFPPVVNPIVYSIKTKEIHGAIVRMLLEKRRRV
In short: as §1

[3] = target: T3, OR51L1 (Homo sapiens) (UniProt Q8NGJ5)
T3 sequence (whole entry): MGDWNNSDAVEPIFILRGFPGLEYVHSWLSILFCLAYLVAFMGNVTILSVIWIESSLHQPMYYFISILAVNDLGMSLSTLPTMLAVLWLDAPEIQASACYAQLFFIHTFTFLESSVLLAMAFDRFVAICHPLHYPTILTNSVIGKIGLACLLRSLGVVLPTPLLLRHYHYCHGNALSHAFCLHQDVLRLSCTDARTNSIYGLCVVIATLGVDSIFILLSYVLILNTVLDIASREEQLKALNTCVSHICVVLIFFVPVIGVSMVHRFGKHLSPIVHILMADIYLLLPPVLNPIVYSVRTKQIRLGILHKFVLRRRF
In short: as §1

[4] = target: T4, OR51M1 (Homo sapiens) (UniProt Q9H341)
T4 sequence (whole entry): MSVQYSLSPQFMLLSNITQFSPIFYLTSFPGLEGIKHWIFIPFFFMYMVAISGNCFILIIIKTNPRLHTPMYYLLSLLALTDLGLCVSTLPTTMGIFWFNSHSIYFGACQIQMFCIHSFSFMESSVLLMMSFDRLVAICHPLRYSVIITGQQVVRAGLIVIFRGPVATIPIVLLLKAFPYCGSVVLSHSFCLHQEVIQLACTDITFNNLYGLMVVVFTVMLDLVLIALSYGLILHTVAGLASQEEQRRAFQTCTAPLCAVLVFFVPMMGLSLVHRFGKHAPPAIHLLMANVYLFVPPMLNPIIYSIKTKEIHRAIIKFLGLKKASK
In short: as §1

[5] = target: T5, OR51Q1 (Homo sapiens) (UniProt Q8NH59)
T5 sequence (whole entry): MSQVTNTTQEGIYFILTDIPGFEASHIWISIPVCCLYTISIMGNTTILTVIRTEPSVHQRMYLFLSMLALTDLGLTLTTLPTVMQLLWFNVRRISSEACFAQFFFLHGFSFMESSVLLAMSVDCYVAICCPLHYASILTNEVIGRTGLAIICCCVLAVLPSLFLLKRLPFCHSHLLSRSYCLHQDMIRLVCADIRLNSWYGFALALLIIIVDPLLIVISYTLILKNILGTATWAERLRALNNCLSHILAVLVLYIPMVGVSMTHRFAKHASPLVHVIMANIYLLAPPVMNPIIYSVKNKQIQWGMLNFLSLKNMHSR
In short: as §1

[6] = target: T6, OR51S1 (Homo sapiens) (UniProt Q8NGJ8)
T6 sequence (whole entry): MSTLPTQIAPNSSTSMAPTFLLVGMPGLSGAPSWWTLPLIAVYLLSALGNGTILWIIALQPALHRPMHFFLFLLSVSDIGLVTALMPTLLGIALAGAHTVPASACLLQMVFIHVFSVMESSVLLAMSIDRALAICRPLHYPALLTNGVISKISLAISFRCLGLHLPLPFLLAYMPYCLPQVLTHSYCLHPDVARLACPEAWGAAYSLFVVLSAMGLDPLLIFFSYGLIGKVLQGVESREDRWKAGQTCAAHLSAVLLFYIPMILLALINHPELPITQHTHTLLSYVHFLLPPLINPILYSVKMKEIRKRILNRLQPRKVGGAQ
In short: as §1

[7] = target: T7, OR51T1 (Homo sapiens) (UniProt Q8NGJ9)
T7 sequence (whole entry): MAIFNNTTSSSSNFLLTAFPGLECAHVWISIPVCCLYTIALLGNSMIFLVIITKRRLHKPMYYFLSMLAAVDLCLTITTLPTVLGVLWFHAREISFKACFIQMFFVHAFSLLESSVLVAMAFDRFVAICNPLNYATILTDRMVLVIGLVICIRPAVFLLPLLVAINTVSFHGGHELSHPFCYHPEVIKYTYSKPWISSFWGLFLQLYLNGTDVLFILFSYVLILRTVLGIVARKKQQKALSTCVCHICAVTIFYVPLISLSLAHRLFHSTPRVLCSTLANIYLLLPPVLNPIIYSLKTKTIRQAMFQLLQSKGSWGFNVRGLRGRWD
In short: as §1

[8] = target: T8, OR51V1 (Homo sapiens) (UniProt Q9H2C8)
T8 sequence (whole entry): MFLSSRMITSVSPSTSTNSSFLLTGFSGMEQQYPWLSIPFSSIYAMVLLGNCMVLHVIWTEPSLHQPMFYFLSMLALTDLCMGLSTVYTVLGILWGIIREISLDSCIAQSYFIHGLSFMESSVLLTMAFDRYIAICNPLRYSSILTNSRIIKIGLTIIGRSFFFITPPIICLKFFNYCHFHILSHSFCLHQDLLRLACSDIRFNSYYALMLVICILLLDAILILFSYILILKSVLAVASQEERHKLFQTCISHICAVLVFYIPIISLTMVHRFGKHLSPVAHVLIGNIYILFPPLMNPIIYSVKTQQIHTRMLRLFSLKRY
In short: as §1

[9] = target: T9, OR52A1 (Homo sapiens) (UniProt Q9UKL2)
T9 sequence (whole entry): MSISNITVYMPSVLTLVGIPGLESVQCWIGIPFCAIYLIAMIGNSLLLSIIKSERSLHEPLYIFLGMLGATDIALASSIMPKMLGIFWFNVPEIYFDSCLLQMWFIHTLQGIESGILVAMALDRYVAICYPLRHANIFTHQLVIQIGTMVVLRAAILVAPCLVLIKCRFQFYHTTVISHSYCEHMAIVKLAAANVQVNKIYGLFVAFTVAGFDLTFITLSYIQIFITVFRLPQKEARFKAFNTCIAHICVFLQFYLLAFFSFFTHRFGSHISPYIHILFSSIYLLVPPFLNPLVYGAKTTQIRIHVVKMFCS
In short: as §1

[10] = target: T10, OR52A4P (Homo sapiens) (UniProt A6NMU1)
T10 sequence (whole entry): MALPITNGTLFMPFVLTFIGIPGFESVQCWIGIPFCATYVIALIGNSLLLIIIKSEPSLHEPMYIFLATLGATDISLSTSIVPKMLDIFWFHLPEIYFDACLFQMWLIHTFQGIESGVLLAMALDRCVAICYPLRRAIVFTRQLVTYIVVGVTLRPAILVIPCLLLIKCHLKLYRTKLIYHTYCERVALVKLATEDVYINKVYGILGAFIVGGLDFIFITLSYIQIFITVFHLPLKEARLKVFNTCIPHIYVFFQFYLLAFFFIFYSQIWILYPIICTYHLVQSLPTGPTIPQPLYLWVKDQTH
In short: as §1

[11] = target: T11, OR52A5 (Homo sapiens) (UniProt Q9H2C5)
T11 sequence (whole entry): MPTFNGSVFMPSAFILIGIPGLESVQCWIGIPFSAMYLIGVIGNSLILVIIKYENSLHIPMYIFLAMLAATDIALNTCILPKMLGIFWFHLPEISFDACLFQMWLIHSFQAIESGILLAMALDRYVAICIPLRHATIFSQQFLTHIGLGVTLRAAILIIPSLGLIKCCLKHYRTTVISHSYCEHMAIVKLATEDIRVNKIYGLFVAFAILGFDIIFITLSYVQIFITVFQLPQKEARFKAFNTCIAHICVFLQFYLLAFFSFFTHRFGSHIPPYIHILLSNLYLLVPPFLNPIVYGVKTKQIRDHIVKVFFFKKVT
In short: as §1

[12] = target: T12, OR52B2 (Homo sapiens) (UniProt Q96RD2)
T12 sequence (whole entry): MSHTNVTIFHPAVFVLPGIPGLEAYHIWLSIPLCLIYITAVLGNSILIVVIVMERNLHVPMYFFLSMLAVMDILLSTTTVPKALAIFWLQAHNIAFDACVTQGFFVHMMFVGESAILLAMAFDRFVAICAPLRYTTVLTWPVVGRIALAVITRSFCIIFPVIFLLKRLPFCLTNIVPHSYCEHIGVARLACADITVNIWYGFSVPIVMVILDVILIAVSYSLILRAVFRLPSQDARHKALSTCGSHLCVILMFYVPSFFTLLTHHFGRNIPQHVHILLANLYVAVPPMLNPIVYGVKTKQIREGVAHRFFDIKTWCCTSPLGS
In short: as §1

[13] = target: T13, OR52B4 (Homo sapiens) (UniProt Q8NGK2)
T13 sequence (whole entry): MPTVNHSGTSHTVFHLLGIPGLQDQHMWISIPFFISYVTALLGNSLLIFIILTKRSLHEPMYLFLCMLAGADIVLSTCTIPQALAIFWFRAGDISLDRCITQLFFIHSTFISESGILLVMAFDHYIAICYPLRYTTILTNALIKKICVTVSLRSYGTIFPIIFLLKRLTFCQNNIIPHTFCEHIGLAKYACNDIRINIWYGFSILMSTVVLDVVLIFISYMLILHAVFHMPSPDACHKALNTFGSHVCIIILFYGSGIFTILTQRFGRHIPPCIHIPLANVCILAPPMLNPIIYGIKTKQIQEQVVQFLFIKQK
In short: as §1

[14] = target: T14, OR52B6 (Homo sapiens) (UniProt Q8NGF0)
T14 sequence (whole entry): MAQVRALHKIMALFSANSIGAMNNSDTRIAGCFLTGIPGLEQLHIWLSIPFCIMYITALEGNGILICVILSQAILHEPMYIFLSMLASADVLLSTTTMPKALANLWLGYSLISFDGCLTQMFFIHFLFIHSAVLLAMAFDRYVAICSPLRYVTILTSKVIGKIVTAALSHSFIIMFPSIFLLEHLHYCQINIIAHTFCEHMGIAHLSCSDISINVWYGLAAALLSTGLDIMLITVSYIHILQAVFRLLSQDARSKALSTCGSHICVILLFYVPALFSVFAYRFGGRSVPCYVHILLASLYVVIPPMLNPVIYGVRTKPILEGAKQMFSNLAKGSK
In short: as §1

[15] = target: T15, OR52D1 (Homo sapiens) (UniProt Q9H346)
T15 sequence (whole entry): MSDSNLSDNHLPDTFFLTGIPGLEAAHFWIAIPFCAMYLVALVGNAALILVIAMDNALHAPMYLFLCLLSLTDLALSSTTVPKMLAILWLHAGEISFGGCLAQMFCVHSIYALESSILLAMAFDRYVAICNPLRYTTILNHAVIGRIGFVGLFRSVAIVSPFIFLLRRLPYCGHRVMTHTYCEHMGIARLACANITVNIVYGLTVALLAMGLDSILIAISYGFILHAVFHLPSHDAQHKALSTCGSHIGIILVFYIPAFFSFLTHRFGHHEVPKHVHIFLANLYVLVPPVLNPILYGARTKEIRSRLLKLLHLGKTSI
In short: as §1

[16] = target: OR52E2 (Homo sapiens) (UniProt Q8NGJ4)
OR52E2 (Homo sapiens), sequence (Q8NGJ4 whole entry): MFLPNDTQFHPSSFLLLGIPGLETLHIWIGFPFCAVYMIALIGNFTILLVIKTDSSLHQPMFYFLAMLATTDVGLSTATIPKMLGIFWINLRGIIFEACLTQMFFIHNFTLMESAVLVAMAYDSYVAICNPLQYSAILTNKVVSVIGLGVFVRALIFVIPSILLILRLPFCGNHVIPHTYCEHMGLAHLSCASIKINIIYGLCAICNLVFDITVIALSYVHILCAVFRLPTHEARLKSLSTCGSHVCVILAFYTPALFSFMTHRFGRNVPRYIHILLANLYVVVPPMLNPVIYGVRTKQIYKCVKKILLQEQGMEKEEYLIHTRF
In short: as §1

[17] = target: OR52E4 (Homo sapiens) (UniProt Q8NGH9)
OR52E4 (Homo sapiens), sequence (Q8NGH9 whole entry): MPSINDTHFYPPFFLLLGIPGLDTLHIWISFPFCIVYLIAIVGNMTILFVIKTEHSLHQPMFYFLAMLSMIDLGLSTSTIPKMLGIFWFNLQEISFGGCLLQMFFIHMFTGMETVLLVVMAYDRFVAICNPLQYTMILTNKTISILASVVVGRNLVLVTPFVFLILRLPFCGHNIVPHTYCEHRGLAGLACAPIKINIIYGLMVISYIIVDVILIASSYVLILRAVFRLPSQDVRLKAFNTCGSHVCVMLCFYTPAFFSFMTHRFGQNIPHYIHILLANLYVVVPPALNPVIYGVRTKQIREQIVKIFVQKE
In short: as §1

[18] = target: OR52E5 (Homo sapiens) (UniProt Q8NH55)
OR52E5 (Homo sapiens), sequence (Q8NH55 whole entry): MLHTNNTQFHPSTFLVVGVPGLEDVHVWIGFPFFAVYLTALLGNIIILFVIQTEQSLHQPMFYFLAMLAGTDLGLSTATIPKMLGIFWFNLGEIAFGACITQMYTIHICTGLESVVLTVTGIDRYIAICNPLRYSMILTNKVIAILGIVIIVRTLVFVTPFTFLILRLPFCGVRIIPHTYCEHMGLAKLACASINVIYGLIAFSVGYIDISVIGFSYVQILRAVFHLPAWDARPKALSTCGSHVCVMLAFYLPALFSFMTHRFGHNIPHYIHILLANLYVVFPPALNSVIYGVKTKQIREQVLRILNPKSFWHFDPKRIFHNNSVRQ
In short: as §1

[19] = target: OR52E6 (Homo sapiens) (UniProt Q96RD3)
OR52E6 (Homo sapiens), sequence (Q96RD3 whole entry): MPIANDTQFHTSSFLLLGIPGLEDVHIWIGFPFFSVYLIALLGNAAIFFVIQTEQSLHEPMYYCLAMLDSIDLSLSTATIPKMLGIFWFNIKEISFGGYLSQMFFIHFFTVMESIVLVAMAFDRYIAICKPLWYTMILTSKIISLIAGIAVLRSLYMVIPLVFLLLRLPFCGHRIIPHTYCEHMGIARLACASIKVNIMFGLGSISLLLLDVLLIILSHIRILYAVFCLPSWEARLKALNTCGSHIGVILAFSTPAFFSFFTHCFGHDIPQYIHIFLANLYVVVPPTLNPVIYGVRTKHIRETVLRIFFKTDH
In short: as §1

[20] = target: OR52E1 (Homo sapiens) (UniProt Q8NGJ3)
OR52E1 (Homo sapiens), sequence (Q8NGJ3 whole entry): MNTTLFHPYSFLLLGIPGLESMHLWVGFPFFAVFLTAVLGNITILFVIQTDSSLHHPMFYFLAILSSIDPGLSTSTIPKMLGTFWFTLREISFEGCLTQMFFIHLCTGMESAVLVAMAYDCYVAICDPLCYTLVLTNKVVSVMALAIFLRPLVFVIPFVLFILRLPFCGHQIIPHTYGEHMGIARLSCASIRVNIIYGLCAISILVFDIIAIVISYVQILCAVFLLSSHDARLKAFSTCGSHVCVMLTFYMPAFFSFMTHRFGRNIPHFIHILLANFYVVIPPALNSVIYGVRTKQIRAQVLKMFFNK
In short: as §1
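Note: active if original authors judged signal statistically different from baseline.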

SMILES | odorant receptor agonist call [1] | odorant receptor agonist call [2] | odorant receptor agonist call [3] | odorant receptor agonist call [4] | odorant receptor agonist call [5] | odorant receptor agonist call [6] | odorant receptor agonist call [7] | odorant receptor agonist call [8] | odorant receptor agonist call [9] | odorant receptor agonist call [10] | odorant receptor agonist call [11] | odorant receptor agonist call [12] | odorant receptor agonist call [13] | odorant receptor agonist call [14] | odorant receptor agonist call [15] | odorant receptor agonist call [16] | odorant receptor agonist call [17] | odorant receptor agonist call [18] | odorant receptor agonist call [19] | odorant receptor agonist call [20]
CCCCC(S)C(C)CO (configuration not stated) | inactive | inactive | inactive | inactive | inactive | inactive | active | inactive | inactive | inactive | active | inactive | inactive | inactive | inactive | inactive | inactive | inactive | inactive | –
CCC(S)C(C)CO (configuration not stated) | inactive | inactive | inactive | inactive | inactive | inactive | inactive | inactive | inactive | inactive | inactive | inactive | inactive | inactive | inactive | inactive | inactive | inactive | inactive | –
CCCCCCC=CCCC=O | inactive | inactive | inactive | inactive | inactive | inactive | inactive | inactive | inactive | – | inactive | inactive | inactive | inactive | inactive | inactive | inactive | inactive | inactive | inactive
